Assay: Inhibition of mitochondrial complex 1 in bovine heart mitochondria assessed as effect on rate of NADH oxidation
Design: species or system Bos taurus
How it was run: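 Bovine heart submitochondrial particles (45 µg/mL final) in 50 mM K₂HPO₄ pH 7.4 with 0.4 µM antimycin A and 2 mM KCN. Inhibitor at varying concentrations preincubated 4 min, then 100 µM decyl ubiquinone and 50 µM NADH added. NADH oxidation followed at 340 nm, 37 °C, 120 s; IC50 is concentration giving 50% inhibition.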

Compared with CCCCCCCCCCSC1N=CN(C(C)(C)C)C(=O)C1Cl (stereo not drawn), CCCCc1ccc(COc2cnn(C(C)(C)C)c(=O)c2Cl)cc1 is lower in IC50: greater than 4 µM for the first, 0.017 µM for the second. The second is the more potent here.

First: Cc1c(SCc2ccc(C(C)(C)C)cc2)cnn(C(C)(C)C)c1=O
Second: CC(C)(C)c1ccc(CSc2cnn(C(C)(C)C)c(=O)c2Cl)cc1 [PYRIDABEN]
The IC50 of the first is 2.6-fold higher: 0.021 µM for the first, 0.008 µM for the second. The second is the more potent here.

Compared with CC(C)(C)c1ccc(CCOc2cnn(C(C)(C)C)c(=O)c2Cl)cc1, CC(C)(C)c1ccc(COc2cnn(C(C)(C)C)c(=O)c2Cl)cc1 is 11-fold lower in IC50: 0.711 µM for the first, 0.064 µM for the second. The second is the more potent here.

First: CCCCOc1ccc(COc2cnn(C(C)(C)C)c(=O)c2Cl)cc1
Second: CC(C)(C)n1ncc(OCc2ccccc2)c(Cl)c1=O
The IC50 of the first is 31-fold lower: 0.027 µM for the first, 0.85 µM for the second.

First: CC(C)(C)n1ncc(OCc2ccc3ncccc3c2)c(Cl)c1=O
Second: CC(C)(C)n1ncc(OCc2ccc(-c3ccccc3)cc2)c(Cl)c1=O
The IC50 of the first is 7.1-fold higher: 0.221 µM for the first, 0.031 µM for the second.

Going from CC(C)(C)c1ccc(CSc2cnn(C(C)(C)C)c(=O)c2CF)cc1 to CC(C)(C)c1ccc(CCOc2ncnc3ccccc23)cc1 [FENAZAQUIN], the IC50 falls from 0.25 µM to 0.09 µM (2.8-fold). The second is the more potent here.

C=C(C)[C@H]1Cc2c(ccc3c2O[C@@H]2COc4cc(OC)c(OC)cc4[C@@H]2C3=O)O1 [ROTENONE] gave an IC50 of 0.016 µM.

Reference: ChEMBL document CHEMBL1150282, “Synthesis and biological evaluation of pyridazinone analogues as potential cardiac positron emission tomography tracers” (J Med Chem, 2008)
